This note sets out measurements from ChEMBL document CHEMBL3244271, “Synthetic sulfur-containing amino acids. Inhibition of transport systems in S37 ascites tumor cells” (J Med Chem, 1978).

What all share (format): cell-based
For assay [1], the system named is S37. Nature of the assay: Inhibition of A-type amino acid transporter-mediated [3H]-L-histidine uptake in mouse S37 cells assessed as residual activity at 5 mM after 2 mins by liquid scintillation counting analysis relative to control.
The test system of assay [2] is S37. Description: Inhibition of L-type amino acid transporter-mediated [3H]-L-histidine uptake in mouse S37 cells assessed as residual activity at 5 mM after 2 mins by liquid scintillation counting analysis relative to control.
Assay [3] concerns S37. Nature of the assay: Inhibition of A-type amino acid transporter-mediated [3H]-L-histidine uptake in mouse S37 cells assessed as residual activity at 10 mM after 2 mins by liquid scintillation counting analysis relative to control. The gist of the method: (§1)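 S37 ascites tumor cells were harvested 6-8 days after transplanting about 0.3 mL of a 1:10 packed-cell suspension. Cells were washed three times in modified Krebs-Ringer phosphate buffer, resuspended, and incubated with [3H]-L-histidine at 10 mM (A system) for 2 min at 20 °C. Uptake was stopped in chilled buffer, and cells were spun, rinsed and weighed wet. Pellets were lysed in 95% EtOH and counted by scintillation. Results are % of control, with duplicate runs on triplicate samples.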

Assay [4] deals with S37. Nature of the assay: Inhibition of L-type amino acid transporter-mediated [3H]-L-histidine uptake in mouse S37 cells assessed as residual activity at 10 mM after 2 mins by liquid scintillation counting analysis relative to control. The gist of the method: (§2)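 Mouse-passaged S37 ascites cells were collected 6-8 days post-transplant, washed three times and resuspended in modified Krebs-Ringer phosphate buffer. L-system uptake used [3H]-L-histidine at 0.1 mM for 2 min at 20 °C. Incubation ended on pouring into chilled buffer, followed by three centrifugations to remove entrained label. Pellet wet weight was recorded, the EtOH lysate was scintillation-counted, and results are % of control, averaging duplicate runs on triplicate samples.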

Assay [5] relates to S37. Nature of the assay: Inhibition of L-type amino acid transporter-mediated [3H]-L-histidine uptake in mouse S37 cells assessed as residual activity after 2 mins by liquid scintillation counting analysis relative to control. The gist of the method:
as §2

Assay [6] relates to S37. Nature of the assay: Inhibition of A-type amino acid transporter-mediated [3H]-L-histidine uptake in mouse S37 cells assessed as residual activity after 2 mins by liquid scintillation counting analysis relative to control. The gist of the method:
as §1

On to `CCSCC[C@H](N)C(=O)O`, for which the Activity with S37 [1] turned out to be 63%; in the assay on S37 [2], 11%.

For `O=C(O)C1NCCS1` (racemic), the Activity is 58% with S37 [3] and 63% in the assay with S37 [4].

Regarding `O=C(O)[C@@H]1CSCCN1`, the Activity was determined as 73% with S37 [1] and 51% in the assay with S37 [2].

On to `N[C@@H](CSCCSC[C@H](N)C(=O)O)C(=O)O`, for which the values for the Activity in the assay with S37 [1] and with S37 [2] were 70% and 52%, respectively.

Turning to `NC(CCS)C(=O)O` (racemic), the Activity with S37 [3] worked out at 55%; in the assay with S37 [4] it was 6%.

Turning to `CC1N[C@H](C(=O)O)CS1` (stereo partly specified), the Activity stood at 72% in the assay on S37 [1] and 70% in the assay on S37 [2].

Turning to `N[C@@H](CS)C(=O)O`, the figures for the Activity in the assay on S37 [1] and in the assay with S37 [2] were 51% and 16%, respectively.

As for `O=C(O)[C@@H]1CSCN1`, the Activity with S37 [1] was found to be 74%; in the assay on S37 [2], 72%.

`CC1(C)N[C@H](C(=O)O)CS1`: the Activity in the assay with S37 [1] was determined as 68%; in the assay on S37 [2] it was 45%.

As for `NC1(C(=O)O)CCSCC1`, the Activity was determined as 31% in the assay with S37 [5] and 81% with S37 [6].

`CSCC[C@H](N)C(=O)O`: the figures for the Activity with S37 [1] and in the assay with S37 [2] were 68% and 11%, respectively.

For the molecule `O=C(O)C1CCSCN1` (racemic), the results for the Activity in the assay on S37 [3] and with S37 [4] were 85% and 90%, respectively.

As for `NC1CCSC1=O` (stereo unspecified), the Activity with S37 [3] was 119%; in the assay with S37 [4], 96%.
